Screening results as filed in PubChem.
CSC inhib: blocks cancer stem cells | 300,000 compounds, 1.1% hits | inhibition, % at 7.5 µM | cancer stem cell-like cells viability, luminescence; in the data active = inhibition above about 75%; tested in HMLE shEcad cells
Efflux pump mplx: antifungal efflux pump inhibition, Nile Red retention. S. cerevisiae Candida pump triplex. inhibition, % at 10 µM. 330,000 compounds, 0.44% hits. AID 485275;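 active = plate passing quality check with inhibition over a set limit, or well fluorescence over plate mean plus 4 SD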;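 note: Nile Red retained in pooled yeast measured as flow cytometry median fluorescence; 0% = buffer negative control and 100% = Enniatin B positive control; higher means more Nile Red kept so more efflux inhibition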
Mot1-301 SUMO: SUMOylation pathway inhibition by Mot1-301 growth rescue. 320,000 compounds, 1% hits. growth rescue, % at 18.8 µM. AID 2716. S. cerevisiae Mot1-301 growth rescue, ATP luminescence, 38.5C; percent above DMSO median, 100 means doubled;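 active = every valid replicate shows activation above 250% relative to neutral control wells; inactive = the rest, any valid replicate at or below 250%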;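 note: OY570 slx delta 5 strain wells were the positive control but not used for scaling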
T cruzi repl: blocks replication of Trypanosoma cruzi; T. cruzi beta-gal in NIH3T3, luminescence, 90 h; inhibition, % (no concentration beside the values); 300,000 compounds, 1.4% hits; AID 1885;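 active = mean inhibition across valid replicates above about 55%, limit read from the data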;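 note: signal also drops with host cell toxicity which is not excluded here; 0% = plate median of DMSO wells and 100% = zero luminescence signal; higher percent means less beta-gal luminescence so fewer parasites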
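assay system = mouse NIH/3T3 fibroblasts infected with β-gal-expressing T. cruzi Tulahuen C4 | input = 5,000 NIH/3T3 host cells per well | buffer or medium = DMEM plus 2% FBS | timing = 3 h host attachment, then at least 90 h co-culture | measured by = GalScreen luminescence, 60 min | evaluation = luminescence reflecting intracellular parasite burden, expressed as percent inhibition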
Beta apoptosis: beta cell apoptosis inhibition | protection from apoptosis, % (test concentration not listed) | INS-1E cytokine-induced death, ATP luminescence, 48 h; percent of positive-control rescue, neutral wells zero | 300,000 compounds, 0.8% hits;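 active = Every replicate reaches about 75%, or at least half do and their mean reaches it too, limit read from the data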;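 note: 0% = cytokine-treated negative control wells and 100% = positive control rescue; higher means more ATP so stronger rescue from cytokine killing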
WT yeast gro inh: growth inhibition of WT yeast, mitochondrial fusion screen; mitochondrial fusion phenotypic screen, WT strain; inhibition, % at 10 µM; 190,000 compounds, 2.1% hits; AID 1362; in the data active = inhibition above about 58%; tested in S. cerevisiae
* = called active by the depositor; i = inactive; ? = inconclusive; . = no result given. Shown are actives, neighbours in structure and some others; about 4.8% of the full set was active somewhere.

SMILES	CSC inhib	Efflux pump mplx	Mot1-301 SUMO	T cruzi repl	Beta apoptosis	WT yeast gro inh
C/C(=N\NC(=O)CCCNc1ccc(C)cc1)c1ccccn1	34	0	.	35	54	48
O=C(CN1CCN(Cc2ccccc2)CC1)N/N=C/c1c[nH]c2ccccc12	-1	0	3	6	-1	2
O=S(Cc1cc(Sc2ccccc2)nc(-c2ccccc2)n1)c1ccccc1 (configuration not stated)	8	0	432	41	2	59*
CCOc1ccc(/C=C2\C(=O)c3ccccc3OC2c2ccccc2)cc1 (configuration not stated)	72	0	-13	8	8	9
Brc1cccc(OCCN2CCc3ccccc3C2)c1	84*	0	70	48	2	.
CCCc1nn2c(=O)cc(CSCC(=O)Nc3cccc(OC)c3)nc2s1	49	0	-8	-10	-9	.
NS(=O)(=O)c1ccc(-c2ccc(/C=N/NC(=O)c3ccc([N+](=O)[O-])cc3)o2)cc1	-5	0	311*	-10	-2	.
Cc1c(Cc2ccccc2)sc(NC(=O)Cc2ccccc2)c1C(N)=O	13	0	36	20	-3	.
CC(NC(=O)c1cc(-c2ccncc2)nc2ccc(Cl)cc12)C1CCCO1 (configuration not stated)	-5	0	341*	14	9	.
COc1ccc(N=C2NN=C(c3c(C)[nH]c4ccccc34)CS2)cc1	101*	0	-17	11	24	-4
O=C(Nc1ccccc1)Nc1ccc2c(c1)CCC2	12	0	-5	18	-7	.
COc1ccc(-n2nc3c(N4CCC(C(=O)N5CCCCCC5)CC4)nnc(C)c3c2C)cc1	-1	0	-11	59*	0	.
Cc1cc2c(cc1C)C(c1ccccc1OC(C)C)CC(=O)N2 (configuration not stated)	96*	0	-6	11	41	.
Cc1nc2ccccc2c(=O)n1/N=C/c1c(O)ccc2ccccc12	2	0	-10	12	85*	-19
Cc1oc2c(c1C(=O)NCc1cccnc1)C(=O)c1ccccc1C2=O	101*	0	-37	50	.	88*
Cc1cc(C)c(CNC(=O)c2cc(C3CC3)nc3c2cnn3C(C)C)c(=O)[nH]1	.	0	16	.	-3	.
COc1cccc(-c2sc3ccc(OC)cc3c2C#CCC(C)O)c1 (configuration not stated)	113*	0	-2	.	-3	.
Cc1cc(C(=O)Nc2ccccc2C)n(-c2ccccc2)n1	-12	0	-7	-2	2	.
O=C(COc1ccc(/C=N/NC(=O)c2cc3ccccc3o2)cc1Br)Nc1ccccc1	99*	0	-23	70*	-4	4
Cc1ccc(/C=N/N(Cc2ccccc2)c2ccccc2)o1	28	0	i	6	4	-10
O=C(N/N=C/c1ccc([N+](=O)[O-])o1)C1CC1	.	0	.	73*	8	-3
CCOC(=O)c1c(N)sc(C(O)(C(F)(F)F)C(F)(F)F)c1-c1ccccc1	0	0	-9	10	-1	97*
COc1cccc(CN2CC(C(=O)N(C)C3CCOCC3)CCC2=O)c1 (configuration not stated)	0	0	4	-15	1	.
CCOC(=O)c1[nH]ncc1CN1CCN(Cc2ccc(C)cc2)C(CCO)C1 (configuration not stated)	19	0	-11	-5	2	0
O=C(Nc1nc2ccccc2s1)C1CCN(S(=O)(=O)c2cc([N+](=O)[O-])ccc2Cl)CC1	?	0	-35	59*	81*	.
SMILES	CSC inhib	Efflux pump mplx	Mot1-301 SUMO	T cruzi repl	Beta apoptosis	WT yeast gro inh
COc1ccc(C(=O)N(c2ccc(OC)cc2)S(=O)(=O)c2cccs2)cc1	0	0	34	7	3	74*
O=c1[nH]c(C2CCN(S(=O)(=O)c3ccccc3F)CC2)nc2c1nnn2Cc1ccc(OC(F)(F)F)cc1	.	0	.	18	.	.
CCOCCCNC(=O)C(c1ccc(C)cc1)N(Cc1cccs1)C(=O)c1ccccn1 (configuration not stated)	-8	0	17	4	-2	10
CC(C)N1CC(C(=O)Nc2ccccc2)CC1=O (configuration not stated)	-10	0	305*	-22	0	-9
COc1ccccc1N(CC(=O)NCc1ccco1)C(=O)CCC(=O)Nc1ccccn1	3	0	-8	7	3	.
O=C(NNc1c(Cl)cc(Cl)cc1Cl)c1cccc([N+](=O)[O-])c1	21	0	121	13	113*	86
CN(CC(=O)O/N=C(\N)c1ccccn1)S(=O)(=O)c1ccc(Br)cc1	7	0	164	2	3	-4
CCOC(=O)CCS(=O)(=O)c1ccc(-c2ccc(S(=O)(=O)CCC(=O)OCC)cc2)cc1	-22	0	9	-15	-8	-2
COc1ccc(C2/C=C\CN(C(=O)C3CCCC3)[C@H](Cc3ccccc3)C(=O)N2Cc2ccc(F)cc2)cc1 (some centres not stated)	11	0	-5	32	11	.
Cc1ccc(C(=O)OCC(=O)c2c[nH]c3ccccc23)cc1	-6	0	6	-6	-1	4
CCCCCN=Cc1c(C)[nH]n(-c2nc3ccccc3s2)c1=O	-18	0	-20	8	90*	38
CCc1ccc(N=c2c([N+](=O)[O-])nn(-c3ccccc3)n2O)cc1	4	-1	-3	56*	-5	28
O=C(c1cccnc1)N1CCN(c2ccc3ccccc3n2)CC1	-6	0	22	0	2	-2
CCOC(=O)N1CCN(c2ccc(S(=O)(=O)N(Cc3ccccc3)Cc3ccccc3)cn2)CC1	-5	0	-1	44	104*	-8
Cc1cccc(NC(=O)C2Cc3ccccc3O/C2=N\O)c1 (configuration not stated)	-4	0	8	-1	-9	.
Cc1cc(C)cc(N=c2c([N+](=O)[O-])nn(-c3ccc(Cl)cc3)n2O)c1	16	0	5	59*	-9	36
CN1CC(c2ccccc2)Oc2ccccc2C1=S (configuration not stated)	5	0	-2	-12	-3	.
CCc1c(C)nc(SCC(=O)c2cccs2)c(C#N)c1C	17	0	472	19	6	86*
CC(C)Sc1nc2ncnc(N)c2[nH]1	-11	0	22	-6	-6	-9
COc1ccccc1NC(=O)Nc1ccc(-n2ccc(C(F)(F)F)n2)cc1	83*	1	-5	12	13	.
CCOC(=O)C1=C(CC)Nc2ccccc2N/C1=N\S(=O)(=O)c1ccc2ccccc2c1	39	0	2	-5	5	72*
